In ChEMBL document CHEMBL4732031, “Novel fluorinated ring-fused chlorins as promising PDT agents against melanoma and esophagus cancer” (RSC Med Chem, 2021):

Experiments:
A-375 [1] = experiment: Photocytotoxicity against human A375 cells assessed as cell viability after 24 hrs in presence of light irradiation by MTT assay; type: functional, cell-based; conditions: A-375, light or radiation study
Method in brief: (§1)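 A375 (DMEM) or OE19 (RPMI 1640) cells were plated overnight and given sensitizer at 1 nM–10 μM, diluted from a 1 mg/mL DMSO stock, with a 1% DMSO vehicle control. After 24 h dark incubation at 37 °C, cells were PBS-washed and refed.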

OE19 [2] = experiment: Photocytotoxicity against human OE19 cells assessed as cell viability after 24 hrs in presence of light irradiation by MTT assay; type: functional, cell-based; conditions: OE19, light or radiation study; method in brief: as §1
OE19 [3] = experiment: Cytotoxicity against human OE19 cells assessed as cell viability measured after 24 hrs by MTT assay; type: cell-based; conditions: OE19, 24 h
Method in brief: (§2)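 Dark control run in A375 (DMEM) or OE19 (RPMI 1640) cells, plated overnight. Sensitizers were diluted from a 1 mg/mL DMSO stock and given at 1 nM–10 μM, with a 1% DMSO vehicle control. Cells were incubated 24 h at 37 °C in the dark, PBS-washed, refed and not irradiated. Read-out was MTT (0.5 mg/mL, 4 h) with formazan dissolved in HCl/isopropanol, as % of vehicle; IC50 taken from dose–response curves.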

A-375 [4] = experiment: Cytotoxicity against human A375 cells assessed as cell viability measured after 24 hrs by MTT assay; type: cell-based; conditions: A-375, 24 h; method in brief: as §2
[5] = Drug uptake in human A375 cells at 500 nM incubated for 24 hrs by fluorescence emission spectroscopic analysis; type: ADME, cell-based; conditions: a-375, 24 h, 0.5 µM
Method in brief: (§3)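 Cells (5 × 10^5) were exposed to 500 nM sensitizer for 24 h in the dark, then PBS-washed, disrupted in DMSO, scraped and centrifuged. Supernatant fluorescence was read with excitation at 405 and 420 nm. Intracellular concentration was calculated from a calibration curve of each sensitizer in DMSO; mean ± SE.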

[6] = Drug uptake in human OE19 cells at 500 nM incubated for 24 hrs by fluorescence emission spectroscopic analysis; type: ADME, cell-based; conditions: oe19, 24 h, 0.5 µM; method in brief: as §3

Which results are given for `OCc1nn2c(c1CO)CC1c3nc(c(-c4c(F)c(F)cc(F)c4F)c4ccc([nH]4)c(-c4c(F)c(F)cc(F)c4F)c4nc(c(-c5c(F)c(F)cc(F)c5F)c5ccc([nH]5)c3-c3c(F)c(F)cc(F)c3F)C=C4)C1C2` (stereo not given)?
IC50 (A-375 [1]): 0.072 µM; IC50 (OE19 [2]): 0.056 µM; IC50 (OE19 [3]): > 10 µM; IC50 (A-375 [4]): > 10 µM; Drug uptake [5]: 128 nM

Which IC50 (A-375 [1]) does the source give for `COC(=O)c1nn2c(c1C(=O)OC)CC1c3nc(c(-c4c(F)c(F)c(F)c(F)c4F)c4ccc([nH]4)c(-c4c(F)c(F)c(F)c(F)c4F)c4nc(c(-c5c(F)c(F)c(F)c(F)c5F)c5ccc([nH]5)c3-c3c(F)c(F)c(F)c(F)c3F)C=C4)C1C2` (stereo not given) here?
The IC50 was 6.68 µM.

And the IC50 (OE19 [2])?
Its IC50 is 5.61 µM.

And the IC50 (OE19 [3])?
Its IC50 is greater than 10 µM.

And the IC50 (A-375 [4])?
Its IC50 is greater than 10 µM.

With `COC(=O)c1nn2c(c1C(=O)OC)CC1c3nc(c(-c4c(F)c(F)c(NCCOCCO)c(F)c4F)c4ccc([nH]4)c(-c4c(F)c(F)c(NCCOCCO)c(F)c4F)c4nc(c(-c5c(F)c(F)c(NCCOCCO)c(F)c5F)c5ccc([nH]5)c3-c3c(F)c(F)c(NCCOCCO)c(F)c3F)C=C4)C1C2` (stereo not given) as the compound, how does the IC50 (A-375 [1]) read?
The IC50 was 0.913 µM.

What about the IC50 (OE19 [2]) of the same compound?
Its IC50 is 0.105 µM.

What about the IC50 (OE19 [3]) of the same compound?
The IC50 was greater than 10 µM.

And the IC50 (A-375 [4])?
Its IC50 is greater than 10 µM.

What about the Drug uptake [5] of the same compound?
Its Drug uptake is 148 nM.

For `OCCOCCNc1c(F)c(F)c(-c2c3nc(c(-c4c(F)c(F)c(NCCOCCO)c(F)c4F)c4ccc([nH]4)c(-c4c(F)c(F)c(NCCOCCO)c(F)c4F)c4nc(c(-c5c(F)c(F)c(NCCOCCO)c(F)c5F)c5ccc2[nH]5)C2Cc5c(CO)c(CO)nn5CC42)C=C3)c(F)c1F` (stereo not given), which IC50 (A-375 [1]) is on record?
Its IC50 is 0.013 µM.

And the IC50 (OE19 [2])?
Its IC50 is 0.027 µM.

And the IC50 (OE19 [3])?
Its IC50 is greater than 10 µM.

What about the Drug uptake [6] of the same compound?
Its Drug uptake is 202 nM.

And the IC50 (A-375 [4])?
The IC50 was greater than 10 µM.

What about the Drug uptake [5] of the same compound?
The Drug uptake was 254 nM.
